Test results: ChEMBL document CHEMBL4619800, “β-Hydroxy- and β-Aminophosphonate Acyclonucleosides as Potent Inhibitors of Plasmodium falciparum Growth” (J Med Chem, 2020)
Activity calls are given as the source filed them. The calls are words filed in the database; no cut-off is given here.

Tests used:
[1] = Toxicity in human K562 cells assessed as effect on cell growth measured after 24 hrs by [3H]thymidine incorporation based assay
In short: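 K562 cells seeded at 8000 per well in RPMI 1640 with 10% FCS. Incubated 24 h at 37 °C, 5% CO₂ with a range of compound concentrations. Then 0.5 μCi [³H]thymidine added for 6 h. Freeze-thaw, harvest of macromolecules and scintillation counting, with medium-only background subtracted.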

[2] = Selectivity index, ratio of IC50 for human K562 cells to IC50 for antiplasmodial activity against Plasmodium falciparum 3D7 infected in erythrocytes; assay type: toxicity, cell-based; conditions: K562 cells versus Plasmodium falciparum 3D7 in erythrocytes, read-out: Ratio IC50
Plasmodium falciparum [3] = test: Antiplasmodial activity against Plasmodium falciparum 3D7 infected in erythrocytes assessed as reduction in [3H]hypoxanthine incorporation preincubated for 48 hrs followed by [3H]hypoxanthine addition and measured after 18 hrs by topcount scintillation counting analysis; assay type: functional, organism-based
In short: (§1)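 Modified Desjardins test. Infected erythrocytes at 1.5% final hematocrit and 0.6% parasitemia, in HEPES-buffered RPMI 1640 with 10% AB human serum and a range of compound concentrations, for 48 h. Then [³H]hypoxanthine (0.5 μCi/well) added for 18 h. Freeze-thaw lysis, filter harvest, scintillation counting, uninfected-erythrocyte background subtracted. IC50 from sigmoidal variable-slope regression. Mean of ≥3 independent experiments in duplicate.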

Plasmodium berghei [4] = test: Antiplasmodial activity against Plasmodium berghei ANKA infected in Swiss NMRI mouse assessed as reduction in parasitemia at 30 mg/kg, ip administered as single dose by Giemsa-staining based assay relative to control; assay type: functional; parameters: scale not given: the % may be the effect or the level left
In short: (§2)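 Female Swiss NMRI mice infected on day 0 by IV caudal-vein injection of 10⁷ P. berghei ANKA-infected erythrocytes (clone 2.34). Compound given ip in 0.9% NaCl, 100 μL per mouse, 3 mice per group. Either one daily dose for 4 consecutive days from day 1, or a single dose on day 1. Parasitemia counted on Giemsa-stained thin smears and followed for 30 days. Controls received vehicle only.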

Plasmodium falciparum [5] = test: (§3) Antiplasmodial activity against segmented schizont stage Plasmodium falciparum 3D7 infected in erythrocytes assessed as effect on merozoite development at 2 uM supplemented with fresh medium containing compound every 24 hrs measured at 45 hrs by Hoechst staining based immunofluorescence microscopic analysis; assay type: functional, organism-based
In short: (§4)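 Tightly synchronized ring-stage culture at 2.5% hematocrit and 1–2% parasitemia, treated or not with 2 μM; drug-containing medium changed every 24 h. At 45 h (segmented schizonts), smears fixed in 4% formaldehyde/PBS, glycine-quenched, Triton X-100-permeabilized and BSA-blocked. Stained with α-mTIP and α-MSP1 antibodies, then secondaries, with Hoechst labelling nuclei.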

Plasmodium falciparum [6] = test: Antiplasmodial activity against chloroquine-resistant Plasmodium falciparum FcM29 infected in erythrocytes assessed as reduction in [3H]hypoxanthine incorporation preincubated for 48 hrs followed by [3H]hypoxanthine addition and measured after 18 hrs by topcount scintillation counting analysis; assay type: functional, organism-based; in short: as §1
Plasmodium falciparum [7] = test: Antiplasmodial activity against chloroquine-resistant Plasmodium falciparum W2 infected in erythrocytes assessed as reduction in [3H]hypoxanthine incorporation preincubated for 48 hrs followed by [3H]hypoxanthine addition and measured after 18 hrs by topcount scintillation counting analysis; assay type: functional, organism-based; in short: as §1
Plasmodium falciparum [8] = test: (§5) Antiplasmodial activity against synchronized ring stage Plasmodium falciparum 3D7 infected in erythrocytes assessed as effect on parasite development by measuring ring stage parasitemia at 2 uM measured immediately by Giemsa/Diff-quick staining based fluorescence microscopic analysis (reference value: 2.1%); assay type: functional
In short: (§6)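 Tightly synchronized ring-stage culture at 2.5% hematocrit and 1–2% parasitemia, treated or not with 2 μM for 69 h, with drug-containing medium renewed every 24 h. Thin smears taken every 6 h, methanol-fixed and stained with Diff-Quick (pH 7.2). Parasitemia scored by parasite stage, and morphology examined.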

Plasmodium falciparum [9] = test: as §5, with “uM supplemented with fresh medium containing compound every 24 hrs” for “uM”, “at 48 hrs” for “immediately”, “9.9%)” for “2.1%)”; assay type: functional; in short: as §6
Plasmodium berghei [10] = test: Antiplasmodial activity against Plasmodium berghei ANKA infected in Swiss NMRI mouse assessed as parasitemia at 30 mg/kg, ip administered once daily for 4 days measured on day 11 by Giemsa-staining based assay relative to control; assay type: functional; in short: as §2
Plasmodium falciparum [11] = test: as §5, with “after 24 hrs” for “immediately”; assay type: functional; in short: as §6
Plasmodium falciparum [12] = test: as §5, with “uM supplemented with fresh medium containing compound every 24 hrs” for “uM”, “at 69 hrs” for “immediately”, “11.1%)” for “2.1%)”; assay type: functional; in short: as §6
Plasmodium falciparum [13] = test: as §3, with “DNA content” for “development”; assay type: functional, organism-based; in short: as §4
Plasmodium falciparum [14] = test: as §5, with “measuring early schizont” for “measuring ring”, “uM supplemented with fresh medium containing compound every 24 hrs” for “uM”, “measured at 39 hrs” for “measured immediately”; assay type: functional; in short: as §6
Plasmodium berghei [15] = test: Antiplasmodial activity against Plasmodium berghei ANKA infected in ip dosed Swiss NMRI mouse assessed as reduction in parasitemia administered once daily for 4 days measured 24 hrs post-last dose by Giemsa-staining based assay; assay type: functional
In short: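 Female Swiss NMRI mice infected on day 0 by IV injection of 10⁷ P. berghei ANKA-infected erythrocytes. Dosed ip once daily for 4 days from day 1, 3 mice per group. Test doses 0–30 mg/kg in 0.9% NaCl; artesunate 0–27 mg/kg in DMSO. Controls received vehicle. Parasitemia counted on day 5 from Giemsa-stained smears, and ED50 taken as the dose giving 50% parasitemia reduction.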

Plasmodium falciparum [16] = test: (§7) Antiplasmodial activity against synchronized ring stage Plasmodium falciparum 3D7 infected in erythrocytes assessed as effect on parasite development by measuring late schizont stage parasitemia at 2 uM supplemented with fresh medium containing compound every 24 hrs measured at 48 hrs by Giemsa/Diff-quick staining based fluorescence microscopic analysis (reference value: 0.4%); assay type: functional; in short: as §6
Plasmodium berghei [17] = test: Antiplasmodial activity against Plasmodium berghei ANKA infected in Swiss NMRI mouse assessed as parasitemia at 30 mg/kg, ip administered once daily for 4 days measured on day 14 by Giemsa-staining based assay relative to control; assay type: functional; in short: as §2
Plasmodium berghei [18] = test: Antiplasmodial activity against Plasmodium berghei ANKA infected in po dosed Swiss NMRI mouse assessed as reduction in parasitemia administered once daily for 4 days measured 24 hrs post-last dose by Giemsa-staining based assay; assay type: functional
In short: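 Female Swiss NMRI mice infected on day 0 by IV injection of 10⁷ P. berghei ANKA-infected erythrocytes. Oral dosing in water (100 μL, 3 mice per group) at 0, 1, 3, 10 and 30 mg/kg, once daily for 4 days from day 1. Water-only controls. Day-5 parasitemia counted on Giemsa-stained thin smears, and ED50 derived as the dose reducing parasitemia by 50%.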

Plasmodium falciparum [19] = test: as §7, with “42” for “48”, “1.9%)” for “0.4%)”; assay type: functional; in short: as §6

Row | SMILES | IC50 at 24 h [1] [µM] | selectivity ratio [2] | IC50 (Plasmodium falciparum [3]) [µM] | further results
1 | O=c1[nH]c(=O)c2ncn(CC[C@H](O)CP(=O)(O)O)c2[nH]1 | > 1000 | > 1 | 910 | 
2 | Nc1nc(F)nc2c1ncn2CC[C@@H](O)CP(=O)(O)O | > 1000 | > 38 | 26.3 | 
3 | Nc1nc(N)c2ncn(CC[C@H](N)CP(=O)(O)O)c2n1 | > 1000 |  | > 100 | 
4 | Nc1nc(O)c2ncn(CCCCP(=O)(O)O)c2n1 | > 1000 | > 17 | 74 | 
5 | Nc1ncnc2c1ncn2CC[C@H](O)CP(=O)(O)O | > 1000 |  | > 1000 | 
6 | Nc1nc2c(ncn2CC[C@@H](O)CP(=O)([O-])[O-])c(=O)[nH]1.[Na+].[Na+] | > 1000 | > 1350 | 0.074 | Activity (Plasmodium berghei [4]): 95%; Activity (Plasmodium falciparum [5]): inactive; IC50 (Plasmodium falciparum [6]): 0.03 µM; IC50 (Plasmodium falciparum [7]): 0.045 µM; Activity (Plasmodium falciparum [8]): 2.1%; Activity (Plasmodium falciparum [9]): 0.6%; Activity (Plasmodium berghei [10]): 6.9 - 16.7%; Activity (Plasmodium falciparum [11]): 2.1%; Activity (Plasmodium falciparum [12]): 0%; Activity (Plasmodium falciparum [13]): inactive; Activity (Plasmodium falciparum [14]): 2.1%; ED50 (Plasmodium berghei [15]): 0.56 mg/kg; Activity (Plasmodium falciparum [16]): 1.3%; Activity (Plasmodium berghei [17]): 1.7%; ED50 (Plasmodium berghei [18]): 30 mg/kg; Activity (Plasmodium falciparum [19]): 1.7%
7 | Nc1ncnc2c1ncn2CC[C@@H](O)CP(=O)(O)O | > 1000 |  | > 1000 | 
8 | Nc1ncnc2c1ncn2C[C@@H](O)CP(=O)(O)O | > 1000 |  | > 1000 | 
9 | Nc1ncc2ncn(CC[C@@H](O)CP(=O)(O)O)c2n1 | > 1000 | > 16 | 67 | 
10 | Nc1nc(N)c2ncn(C[C@H](O)CP(=O)(O)O)c2n1 | > 1000 | > 2 | 510 | 
11 | O=c1[nH]cnc2c1ncn2CC[C@H](O)CP(=O)(O)O | > 1000 |  | > 1000 | 
12 | Nc1nc(N)c2ncn(CC[C@@H](N)CP(=O)(O)O)c2n1 | > 1000 |  | > 100 | 
13 | C[C@H]1[C@H](OC(=O)CCC(=O)O)O[C@@H]2O[C@@]3(C)CC[C@H]4[C@H](C)CC[C@@H]1[C@@]24OO3 [ARTESUNATE] |  |  |  | ED50 (Plasmodium berghei [15]): 0.1 mg/kg
14 | Nc1nc(N)c2ncn(C[C@@H](O)CP(=O)(O)O)c2n1 | > 1000 | > 2.6 | 327 | 
15 | Nc1nc(N)c2ncn(CC[C@@H](O)CP(=O)(O)O)c2n1 | > 1000 | > 21 | 48 | 
16 | Nc1nc(O)c2ncn(CC[C@H](N)CP(=O)(O)O)c2n1 | > 1000 |  | > 100 | 
17 | Nc1nc(O)c2ncn(CC[C@@H](N)CP(=O)(O)O)c2n1 | > 1000 |  | > 100 | 
18 | Nc1nc2c(ncn2CC[C@H](O)CP(=O)(O)O)c(=O)[nH]1 | > 1000 | 164 | 6.1 | IC50 (Plasmodium falciparum [6]): 4.5 µM; IC50 (Plasmodium falciparum [7]): 5.6 µM
19 | Nc1nc2c(ncn2C[C@H](O)CP(=O)(O)O)c(=O)[nH]1 | > 1000 | > 1.7 | 595 | 
20 | Nc1nc(N)c2ncn(CC[C@H](O)CP(=O)(O)O)c2n1 | > 1000 |  | > 1000 | 
21 | Nc1nc(O)c2ncn(CC/C=C\P(=O)(O)O)c2n1 | > 1000 |  | > 100 | 
22 | Nc1nc2c(ncn2C[C@@H](O)CP(=O)(O)O)c(=O)[nH]1 | > 1000 |  | > 1000 | 
23 | Nc1ncnc2c1ncn2C[C@H](O)CP(=O)(O)O | > 1000 |  | > 1000 | 
24 | CCN(CC)CCCC(C)Nc1ccnc2cc(Cl)ccc12 (stereo not drawn) [CHLOROQUINE] | 25.3 |  |  | 
25 | O=c1[nH]c(=O)c2ncn(CC[C@@H](O)CP(=O)(O)O)c2[nH]1 | > 1000 |  | 590 | 
26 | O=c1[nH]cnc2c1ncn2CC[C@@H](O)CP(=O)(O)O | > 1000 |  | > 1000 | 
